In ChEMBL document CHEMBL4177577, “Lipophilic methylene violet analogues as modulators of mitochondrial function and dysfunction” (Bioorg Med Chem, 2017):
The source made the active and inactive calls. No cut-off for these calls is given here.

Assays:
[1] = Cytotoxicity in human Friedreich's ataxia lymphocytes assessed as reduction in cell viability at 2.5 uM incubated for 24 hrs by Live/Dead cell viability assay; assay type: cell-based; settings: friedreich's ataxia lymphocyte
How it was run: (§1)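 FRDA lymphocytes (5×10^5 cells/mL) were kept in glucose-free medium (25 mM galactose) with compound at 37 °C and 5% CO₂ for 24 or 48 h. Cells were washed, stained with 0.1 μM calcein AM (live) and 0.2 μM EthD-1 (dead) for 15 min at 37 °C and analysed by flow cytometry (10,000 events). Duplicates were run in two independent runs.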

[2] = Cytotoxicity in human Friedreich's ataxia lymphocytes assessed as reduction in cell viability at 2.5 uM incubated for 48 hrs by Live/Dead cell viability assay; assay type: cell-based; settings: friedreich's ataxia lymphocyte; how it was run: as §1
[3] = system: Friedreich's ataxia lymphocyte; assay: Inhibition of ROS generation in human Friedreich's ataxia lymphocytes at 250 and 2500 nM incubated for 16 hrs by DCFH-DA staining based FACS method; assay type: functional, cell-based
How it was run: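 FRDA lymphocytes (GM15850; 5×10^5 cells/mL) were pretreated with compound for 16 h at 37 °C, then exposed to 5 mM diethyl maleate for 80 min to deplete glutathione. Cells were loaded with 10 μM DCFH-DA in PBS with 20 mM glucose for 25 min at 37 °C and DCF was read by flow cytometry (10,000 events). Median fluorescence is given as % of the DEM-treated control; duplicates in two runs.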

[4] = system: Friedreich's ataxia lymphocyte; assay: Cytoprotection against rotenone-induced cytotoxicity in human Friedreich's ataxia lymphocytes assessed as increase in cell viability at 0.25 and 2.5 uM pre-incubated for 12 hrs in glucose-free media followed by rotenone challenge for 24 hrs by Live/Dead cell viability assay; assay type: functional, cell-based
How it was run: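 FRDA lymphocytes (5×10^5 cells/mL) in glucose-free medium with 25 mM galactose were pretreated with compounds at 37 °C, then exposed to 50 nM rotenone for 24 h. Cells were stained with 0.1 μM calcein AM and 0.2 μM EthD-1 for 15 min at 37 °C and run on flow cytometry (10,000 events). Live cells are given as % of control; two independent runs in duplicate.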

[5] = system: Friedreich's ataxia lymphocyte; assay: Effect on ATP level in human Friedreich's ataxia lymphocytes at 100 to 5000 nM incubated for 24 hrs by luminescence based assay; assay type: functional, cell-based
How it was run: (§2)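 Lymphocytes (2×10^5 cells/mL) were treated with compound at final 0.1, 0.5 or 5 μM (DMSO <0.5%) in glucose-free medium (25 mM galactose) for 24 h at 37 °C. Total intracellular ATP was read by a bioluminescence kit and given as % of untreated control. Data are the mean of at least three independent experiments.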

[6] = Induction of mitochondrial membrane potential preservation in human Friedreich's ataxia lymphocytes assessed as JC1 dye monomer level at 5 uM pre-incubated for 16 hrs by JC1 staining based assay (reference value: 10.1%)
[7] = Induction of mitochondrial membrane potential preservation in human Friedreich's ataxia lymphocytes assessed as JC1 dye aggregates level at 5 uM pre-incubated for 16 hrs by JC1 staining based assay (reference value: 69.8%)
[8] = system: Friedreich's ataxia fibroblast (Homo sapiens); assay: Cytoprotection against buthionine sulfoximine-induced cytotoxicity in human Friedreich's ataxia fibroblasts assessed as increase in cell viability at 25 to 1000 nM pre-incubated before buthionine sulfoximine challenge for 48 hrs by Live/Dead cell viability assay
[9] = system: Friedreich's ataxia lymphocyte; assay: Increase in ATP level in human Friedreich's ataxia lymphocytes at 0.1 uM incubated for 24 hrs by luminescence based assay; assay type: functional, cell-based; how it was run: as §2
[10] = system: Friedreich's ataxia lymphocyte; assay: Increase in ATP level in human Friedreich's ataxia lymphocytes at 0.5 uM incubated for 24 hrs by luminescence based assay; assay type: functional, cell-based; how it was run: as §2
[11] = Reduction in ATP level in human Friedreich's ataxia lymphocytes at 5 uM incubated for 24 hrs by luminescence based assay; assay type: ADME, cell-based; settings: friedreich's ataxia lymphocyte; how it was run: as §2
Bos taurus = organism: Bos taurus; assay: Effect on NADH-ubiquinone oxidoreductase in bovine heart submitochondrial particles assessed as induction of electron flow from complex-1 by measuring NADH oxidation at 5 uM in presence of 50 nM rotenone using NADH and coenzyme Q1 by spectrophotomery
How it was run: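 Submitochondrial particles (30 μg/mL) were preincubated 5 min at 30 °C with compound in 50 mM phosphate buffer, pH 7.4, with 0.25 M sucrose, 1 mM MgCl₂, 2 μM antimycin A and 2 mM KCN. The reaction was started with 75 μM NADH plus 15 μM coenzyme Q₁, and NADH loss was followed at 340 nm. Values are the mean of two independent experiments in duplicate.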

[12] = system: Friedreich's ataxia lymphocyte; assay: Effect on ATP level in human Friedreich's ataxia lymphocytes at 100 nM incubated for 24 hrs by luminescence based assay; assay type: functional, cell-based; how it was run: as §2

SMILES	Activity [1]	Activity [2]	ROS generation inhibition (qualitative) [3]	Activity [4]	Activity [5]	Activity [6]	Activity [7]	Activity [8]	Activity [9]	Activity [10]	Activity [11]	Activity (Bos taurus)	Activity [12]
CCCCCCCCCCCCCCCN(CCCCCCCCCCCCCCC)c1ccc2nc3ccc(=O)cc-3sc2c1	Non-Toxic	Non-Toxic	Active	Active	inactive	11.7%	88.2%	Dose-dependent effect					
CCCCCCCCCCCCCCCN(C)c1ccc2nc3ccc(=O)cc-3sc2c1	Non-Toxic	Non-Toxic	Dose-dependent effect	Active		14.7%	85.2%	Dose-dependent effect	Active	Active	Toxic		
CCCCCCCCCCCCCCCN(CCCC)c1ccc2nc3ccc(=O)cc-3sc2c1	Non-Toxic	Non-Toxic	Dose-dependent effect	Active		10.6%	89.3%	Dose-dependent effect	Active	Active	Toxic	Active	
CCCCN(CCCC)c1ccc2nc3ccc(=O)cc-3sc2c1		Toxic	Active	Active		25.6%	74.2%	Dose-dependent effect					inactive
CN(C)c1ccc2nc3ccc(N(C)C)cc3[s+]c2c1.[Cl-] [METHYLENE BLUE ANHYDROUS]	Toxic	Toxic				58.1%	41.7%						
CN(C)c1ccc(C(=C2C=CC(=[N+](C)C)C=C2)c2ccc(N(C)C)cc2)cc1.[Cl-] [GENTIAN VIOLET]			Active	Active		27.3%	72.6%					Active	inactive
CN(C)c1ccc2nc3ccc(=[N+](C)C)cc-3sc2c1				Active								Active	inactive
CCCCCCCCCCN(CCCCCCCCCC)c1ccc2nc3ccc(=O)cc-3sc2c1	Non-Toxic	Non-Toxic	Active	Active	inactive	14.3%	85.7%	Dose-dependent effect					
